From the M2OR odorant receptor database

What was measured:
Settings in all cases: stereoisomer not certain
UniProt E9PVX1 = molecular target: T1, UniProt E9PVX1
T1 sequence (whole entry): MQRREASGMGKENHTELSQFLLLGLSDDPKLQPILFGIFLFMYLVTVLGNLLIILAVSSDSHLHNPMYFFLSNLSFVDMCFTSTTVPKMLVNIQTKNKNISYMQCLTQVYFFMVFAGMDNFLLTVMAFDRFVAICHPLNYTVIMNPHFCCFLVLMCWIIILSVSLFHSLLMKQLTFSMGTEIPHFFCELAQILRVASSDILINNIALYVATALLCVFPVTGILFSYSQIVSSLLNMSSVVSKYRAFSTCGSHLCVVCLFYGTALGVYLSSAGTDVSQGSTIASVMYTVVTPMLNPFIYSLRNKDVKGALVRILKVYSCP
Method in brief: (§1)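 Transient luciferase assays in mammalian cell lines were common, though methods varied by source. The values come from published papers and their supplementary material, with extra details from the original authors when needed. Responsive refers to a measured signal the original authors judged statistically different from baseline, and non-responsive (inactive) to the remainder.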

UniProt E9PZ66 = molecular target: T2, UniProt E9PZ66
T2 sequence (whole entry): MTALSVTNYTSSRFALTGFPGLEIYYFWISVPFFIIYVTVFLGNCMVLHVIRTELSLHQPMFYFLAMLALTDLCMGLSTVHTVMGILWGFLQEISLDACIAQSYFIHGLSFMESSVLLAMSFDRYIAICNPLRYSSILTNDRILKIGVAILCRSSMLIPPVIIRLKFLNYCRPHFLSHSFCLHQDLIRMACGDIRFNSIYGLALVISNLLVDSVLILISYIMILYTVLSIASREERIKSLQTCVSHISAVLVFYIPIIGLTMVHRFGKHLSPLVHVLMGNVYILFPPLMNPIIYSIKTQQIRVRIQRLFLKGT
Method in brief: as §1

UniProt E9Q4X7 = molecular target: T3, UniProt E9Q4X7
T3 sequence (whole entry): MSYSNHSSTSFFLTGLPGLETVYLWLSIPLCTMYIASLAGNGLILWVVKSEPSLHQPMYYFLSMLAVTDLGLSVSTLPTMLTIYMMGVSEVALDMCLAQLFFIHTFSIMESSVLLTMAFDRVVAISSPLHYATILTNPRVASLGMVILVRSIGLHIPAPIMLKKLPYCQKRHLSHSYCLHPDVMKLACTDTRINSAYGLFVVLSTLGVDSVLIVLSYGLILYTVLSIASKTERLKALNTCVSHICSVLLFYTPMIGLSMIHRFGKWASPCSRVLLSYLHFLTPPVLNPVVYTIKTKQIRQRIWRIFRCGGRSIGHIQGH
Method in brief: as §1

UniProt E9Q546 = molecular target: T4, UniProt E9Q546
T4 sequence (whole entry): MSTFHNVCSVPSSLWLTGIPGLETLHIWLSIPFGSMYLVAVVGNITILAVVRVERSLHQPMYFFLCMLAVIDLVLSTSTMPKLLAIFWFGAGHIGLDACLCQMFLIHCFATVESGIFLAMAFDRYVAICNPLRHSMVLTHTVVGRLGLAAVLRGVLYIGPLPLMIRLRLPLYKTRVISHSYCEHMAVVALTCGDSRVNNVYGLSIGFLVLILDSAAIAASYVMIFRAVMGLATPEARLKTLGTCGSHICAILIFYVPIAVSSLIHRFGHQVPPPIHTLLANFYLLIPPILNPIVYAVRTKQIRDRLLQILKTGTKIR
Method in brief: as §1

UniProt E9Q6Z7 = molecular target: T5, UniProt E9Q6Z7
T5 sequence (whole entry): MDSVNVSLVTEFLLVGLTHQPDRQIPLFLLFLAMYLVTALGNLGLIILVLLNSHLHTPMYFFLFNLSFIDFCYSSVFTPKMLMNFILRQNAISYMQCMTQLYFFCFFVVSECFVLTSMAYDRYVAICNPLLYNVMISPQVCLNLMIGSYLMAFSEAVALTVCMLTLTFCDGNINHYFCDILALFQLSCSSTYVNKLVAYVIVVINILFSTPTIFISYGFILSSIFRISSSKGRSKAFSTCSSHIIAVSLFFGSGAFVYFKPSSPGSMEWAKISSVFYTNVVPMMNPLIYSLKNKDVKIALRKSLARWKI
Method in brief: as §1

UniProt L7MU75 = molecular target: T6, UniProt L7MU75
T6 sequence (whole entry): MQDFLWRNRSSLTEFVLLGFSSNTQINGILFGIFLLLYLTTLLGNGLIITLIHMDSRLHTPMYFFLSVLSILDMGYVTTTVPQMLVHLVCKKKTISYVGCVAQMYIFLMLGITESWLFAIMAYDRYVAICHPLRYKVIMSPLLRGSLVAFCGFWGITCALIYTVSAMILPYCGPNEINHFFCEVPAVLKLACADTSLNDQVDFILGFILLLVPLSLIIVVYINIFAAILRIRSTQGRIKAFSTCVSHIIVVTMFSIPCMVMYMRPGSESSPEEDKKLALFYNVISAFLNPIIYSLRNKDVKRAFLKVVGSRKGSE
Method in brief: as §1

UniProt L7N210 = molecular target: T7, UniProt L7N210
T7 sequence (whole entry): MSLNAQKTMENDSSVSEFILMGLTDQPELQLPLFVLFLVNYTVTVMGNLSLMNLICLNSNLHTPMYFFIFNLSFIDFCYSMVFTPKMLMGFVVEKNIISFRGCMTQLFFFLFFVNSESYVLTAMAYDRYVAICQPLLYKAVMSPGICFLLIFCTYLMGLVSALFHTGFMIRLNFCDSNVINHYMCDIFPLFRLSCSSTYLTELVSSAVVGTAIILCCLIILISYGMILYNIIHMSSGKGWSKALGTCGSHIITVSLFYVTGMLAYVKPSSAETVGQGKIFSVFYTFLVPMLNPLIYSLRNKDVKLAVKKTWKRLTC
Method in brief: as §1

UniProt Q3KPB0 = molecular target: T8, UniProt Q3KPB0
T8 sequence (whole entry): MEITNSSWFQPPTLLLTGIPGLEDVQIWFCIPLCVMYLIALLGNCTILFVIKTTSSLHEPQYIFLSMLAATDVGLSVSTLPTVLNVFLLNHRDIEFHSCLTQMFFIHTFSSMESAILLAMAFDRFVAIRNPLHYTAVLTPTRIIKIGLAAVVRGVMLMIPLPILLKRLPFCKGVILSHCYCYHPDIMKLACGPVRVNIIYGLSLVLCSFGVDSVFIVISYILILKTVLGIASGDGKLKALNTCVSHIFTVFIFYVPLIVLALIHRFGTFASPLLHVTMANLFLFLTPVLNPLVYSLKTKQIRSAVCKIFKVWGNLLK
Method in brief: as §1

UniProt Q3U0P3 = molecular target: T9, UniProt Q3U0P3
T9 sequence (whole entry): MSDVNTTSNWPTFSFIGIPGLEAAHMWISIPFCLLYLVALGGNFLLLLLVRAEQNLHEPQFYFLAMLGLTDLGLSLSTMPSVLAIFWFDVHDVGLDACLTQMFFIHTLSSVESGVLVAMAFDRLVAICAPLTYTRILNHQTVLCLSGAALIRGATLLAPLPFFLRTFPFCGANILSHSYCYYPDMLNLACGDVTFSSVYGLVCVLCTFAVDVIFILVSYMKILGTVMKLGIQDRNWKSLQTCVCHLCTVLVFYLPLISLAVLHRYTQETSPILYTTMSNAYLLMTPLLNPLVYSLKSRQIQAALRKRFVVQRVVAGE
Method in brief: as §1

UniProt Q7TQU8 = molecular target: T10, UniProt Q7TQU8
T10 sequence (whole entry): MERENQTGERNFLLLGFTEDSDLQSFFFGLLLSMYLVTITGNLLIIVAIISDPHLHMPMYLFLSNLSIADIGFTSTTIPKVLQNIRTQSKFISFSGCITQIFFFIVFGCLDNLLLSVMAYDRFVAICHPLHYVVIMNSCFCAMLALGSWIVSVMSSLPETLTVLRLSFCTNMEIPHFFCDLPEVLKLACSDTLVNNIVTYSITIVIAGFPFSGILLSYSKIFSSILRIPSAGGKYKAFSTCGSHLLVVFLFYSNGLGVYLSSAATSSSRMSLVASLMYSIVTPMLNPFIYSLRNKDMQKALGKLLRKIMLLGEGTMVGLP
Method in brief: as §1

UniProt Q7TR79 = molecular target: T11, UniProt Q7TR79
T11 sequence (whole entry): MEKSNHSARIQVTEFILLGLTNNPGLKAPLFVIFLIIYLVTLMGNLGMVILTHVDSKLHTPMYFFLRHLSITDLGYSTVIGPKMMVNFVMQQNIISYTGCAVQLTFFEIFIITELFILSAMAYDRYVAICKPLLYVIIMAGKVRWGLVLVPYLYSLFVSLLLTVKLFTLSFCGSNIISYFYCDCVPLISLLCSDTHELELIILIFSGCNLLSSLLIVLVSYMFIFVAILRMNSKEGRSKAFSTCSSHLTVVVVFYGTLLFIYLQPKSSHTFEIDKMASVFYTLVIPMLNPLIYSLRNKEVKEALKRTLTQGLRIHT
Method in brief: as §1

UniProt E9Q9Z6 = molecular target: T12, UniProt E9Q9Z6
T12 sequence (whole entry): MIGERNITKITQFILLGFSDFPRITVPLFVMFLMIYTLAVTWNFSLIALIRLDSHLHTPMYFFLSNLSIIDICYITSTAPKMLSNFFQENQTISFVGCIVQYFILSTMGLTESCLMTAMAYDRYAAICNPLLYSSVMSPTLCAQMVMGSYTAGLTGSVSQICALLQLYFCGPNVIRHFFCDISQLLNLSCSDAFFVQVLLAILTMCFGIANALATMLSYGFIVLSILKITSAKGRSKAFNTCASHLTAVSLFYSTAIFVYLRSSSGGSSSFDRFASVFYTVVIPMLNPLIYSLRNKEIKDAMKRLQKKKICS
Method in brief: as §1
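Also: active if original authors judged signal statistically different from baseline.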

Structure (SMILES)	odorant receptor agonist call (UniProt E9PVX1)	odorant receptor agonist call (UniProt E9PZ66)	odorant receptor agonist call (UniProt E9Q4X7)	odorant receptor agonist call (UniProt E9Q546)	odorant receptor agonist call (UniProt E9Q6Z7)	odorant receptor agonist call (UniProt L7MU75)	odorant receptor agonist call (UniProt L7N210)	odorant receptor agonist call (UniProt Q3KPB0)	odorant receptor agonist call (UniProt Q3U0P3)	odorant receptor agonist call (UniProt Q7TQU8)	odorant receptor agonist call (UniProt Q7TR79)	odorant receptor agonist call (UniProt E9Q9Z6)
C=C(C)C1CC=C(C=O)CC1 (stereo not drawn)	inactive	inactive	inactive	inactive	inactive	inactive	active	inactive	inactive	inactive	inactive	
COc1ccc(C=O)cc1	inactive	inactive	inactive	inactive	inactive	inactive	active	inactive	inactive	inactive	inactive	
CC(=O)c1cc2c(cc1C)C(C)(C)C(C)CC2(C)C (stereo not drawn)												active
